In ChEMBL document CHEMBL1129335, “Synthesis and structure-activity relationships of 2-substituted D-tryptophan-containing peptidic endothelin receptor antagonists: importance of the C-2 substituent of the D-tryptophan residue for endothelin A and B receptor subtype selectivity” (J Med Chem, 1996):

Legend:
[1] = molecular target: T1, Endothelin receptor type B (Sus scrofa, UniProt P35463); assay: Binding affinity towards endothelin B receptor in porcine cerebellum membranes; type: cell membranes, Membrane
T1 sequence (P35463 whole entry): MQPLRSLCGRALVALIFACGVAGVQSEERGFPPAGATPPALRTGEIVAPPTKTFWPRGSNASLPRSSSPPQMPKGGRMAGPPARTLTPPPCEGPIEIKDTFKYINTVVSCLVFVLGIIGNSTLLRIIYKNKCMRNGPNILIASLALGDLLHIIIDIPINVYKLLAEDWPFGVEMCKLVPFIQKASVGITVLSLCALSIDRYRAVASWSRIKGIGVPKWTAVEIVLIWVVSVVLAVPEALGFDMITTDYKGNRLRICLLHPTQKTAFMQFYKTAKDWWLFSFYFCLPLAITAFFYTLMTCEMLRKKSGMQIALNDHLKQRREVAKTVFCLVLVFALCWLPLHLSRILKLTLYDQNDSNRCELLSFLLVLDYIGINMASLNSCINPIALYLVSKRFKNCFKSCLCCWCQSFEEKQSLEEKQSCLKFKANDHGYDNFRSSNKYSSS
How it was run: (§1)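 Competitive binding in porcine membranes: aortic smooth muscle for ETA and cerebellum for ETB, run by a previously reported method. Variation was generally within 10%.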

[2] = molecular target: T2, Endothelin-1 receptor (Sus scrofa, UniProt Q29010); assay: Binding affinity towards endothelin A receptor in porcine aortic smooth muscle membranes.; how it was run: as §1
T2 sequence (Q29010 whole entry): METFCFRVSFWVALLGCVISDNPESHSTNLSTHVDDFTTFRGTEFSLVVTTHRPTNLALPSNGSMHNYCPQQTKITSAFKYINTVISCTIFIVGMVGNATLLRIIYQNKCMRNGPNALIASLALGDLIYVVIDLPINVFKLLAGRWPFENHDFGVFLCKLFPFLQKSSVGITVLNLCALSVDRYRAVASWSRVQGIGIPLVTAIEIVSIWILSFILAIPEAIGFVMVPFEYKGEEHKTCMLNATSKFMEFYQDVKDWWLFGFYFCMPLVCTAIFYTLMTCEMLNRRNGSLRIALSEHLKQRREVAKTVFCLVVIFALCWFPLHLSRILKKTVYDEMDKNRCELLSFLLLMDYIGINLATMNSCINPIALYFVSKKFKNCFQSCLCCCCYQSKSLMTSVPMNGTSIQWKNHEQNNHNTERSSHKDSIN

[3] = molecular target: T3, Endothelin receptor type B (Homo sapiens, UniProt P24530); assay: Binding affinity towards Endothelin B receptor in human girardi heart cell membranes
T3 sequence (P24530 whole entry): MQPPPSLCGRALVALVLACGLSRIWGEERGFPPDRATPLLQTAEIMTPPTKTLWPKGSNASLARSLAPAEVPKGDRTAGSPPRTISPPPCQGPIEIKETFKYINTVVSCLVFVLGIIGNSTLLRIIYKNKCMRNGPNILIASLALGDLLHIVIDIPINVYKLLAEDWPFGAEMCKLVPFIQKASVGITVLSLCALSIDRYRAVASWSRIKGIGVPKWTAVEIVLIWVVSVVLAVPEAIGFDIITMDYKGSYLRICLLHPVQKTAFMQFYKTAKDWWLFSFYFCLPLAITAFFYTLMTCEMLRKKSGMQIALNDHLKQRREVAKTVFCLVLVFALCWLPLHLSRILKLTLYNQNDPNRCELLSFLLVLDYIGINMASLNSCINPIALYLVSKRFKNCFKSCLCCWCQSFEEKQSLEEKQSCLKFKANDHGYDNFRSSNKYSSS
How it was run: (§2)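 Membrane binding assay on human receptors. ETA came from the neuroblastoma-derived line SK-N-MC and ETB from Girardi heart cells. Inhibition was expressed as IC50.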

[4] = molecular target: T4, Endothelin-1 receptor (Homo sapiens, UniProt P25101); assay: Binding affinity towards Endothelin A receptor in human neuroblastoma-derived cell line SK-N-MC membranes; type: cell-based; how it was run: as §2
T4 sequence (P25101 whole entry): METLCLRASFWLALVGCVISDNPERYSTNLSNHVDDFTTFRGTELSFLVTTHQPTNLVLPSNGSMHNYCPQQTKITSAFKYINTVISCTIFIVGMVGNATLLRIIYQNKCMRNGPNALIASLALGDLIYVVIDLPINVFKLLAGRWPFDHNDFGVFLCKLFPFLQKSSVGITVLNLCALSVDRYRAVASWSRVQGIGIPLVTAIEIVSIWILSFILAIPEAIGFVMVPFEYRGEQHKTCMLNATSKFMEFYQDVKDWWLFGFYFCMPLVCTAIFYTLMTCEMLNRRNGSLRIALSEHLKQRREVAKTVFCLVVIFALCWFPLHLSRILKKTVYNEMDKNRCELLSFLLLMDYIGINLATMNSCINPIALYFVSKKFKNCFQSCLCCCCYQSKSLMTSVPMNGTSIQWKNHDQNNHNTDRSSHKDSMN

[5] = Ability to antagonize ET-1 mediated constriction in rabbit pulmonary arteries; type: functional, Oryctolagus cuniculus
[6] = Ability to antagonize ET-A mediated vasoconstrictor activity in isolated porcine coronary arteries; type: functional; conditions: read-out: pA2 (converted)
How it was run: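 Isolated porcine coronary artery rings were contracted with ET-1, an ETA-mediated response, following a reported method. Antagonism was quantified as a pA2 value.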

[7] = molecular target: T3, Endothelin receptor type B; assay: Binding affinity rowards Endothelin B receptor in human girardi heart cell membranes; how it was run: as §2
[8] = Antagonistic activity against Endothelin B receptor by BQ-3020 induced constriction in isolated rabbit pulmonary arteries; type: functional; conditions: Oryctolagus cuniculus; read-out: pA2 (converted)
How it was run: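 Isolated rabbit pulmonary arteries were contracted with the ETB-selective agonist BQ-3020, following a previously reported protocol. Antagonist potency was given as pA2.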

[9] = Inhibitory activity against ET 1 induced calcium increase in human Girardi heart cells; type: functional, cell-based
How it was run: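 Intracellular Ca2+ rise in intact human Girardi heart cells was induced by ET-1, run by a reported method. Inhibition was expressed as IC50. Compounds were also applied alone at 100 µM to check for any rise in [Ca2+]i.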

Row | IC50 [1] [nM] | IC50 [2] [nM] | IC50 [3] [nM] | IC50 [4] [nM] | IC50 ([3]; heart) [nM] | IC50 ([4]; sk-n-mc) [nM] | IC50 [7] [nM] | IC50 [9] [nM] | Compound | pA2 [5] | Kb [6] [nM] | Kb [8] [nM]
1 | 2.9 | 1 | 4 | 3 |  |  |  |  | CSCCC(NC(=O)[C@@H](Cc1c(C)[nH]c2ccccc12)NC(=O)C(NC(=O)N1[C@H](C)CCC[C@@H]1C)C1CC1)C(=O)O (some centres undefined) |  |  | 
2 | 59 | 1.8 |  |  | 130 | 2.9 |  |  | Cc1[nH]c2ccccc2c1C[C@H]1NC(=O)[C@H](C2CC2)NC(=O)[C@@H](C2CCCC2)NC(=O)[C@@H]2CCCN2C(=O)[C@@H](CC(=O)O)NC1=O |  |  | 
3 | 0.81 | 3.8 | 1.1 | 13 |  |  |  |  | CCCCC(NC(=O)[C@@H](Cc1c(Br)[nH]c2ccccc12)NC(=O)C(NC(=O)N1[C@H](C)CCC[C@@H]1C)C1CC1)C(=O)O (some centres undefined) | 6.4 | 12.6 | 
4 | 15 | 4.9 |  |  | 29 | 8.6 |  |  | O=C(O)C[C@H]1NC(=O)[C@@H](Cc2c(Br)[nH]c3ccccc23)NC(=O)[C@H](C2CC2)NC(=O)[C@@H](C2CCCC2)NC(=O)[C@@H]2CCCN2C1=O | 5.7 | 31.6 | 
5 | 1.8 | 1.9 |  | 6.4 |  |  | 3.6 |  | CCSCC(NC(=O)[C@@H](Cc1c(Br)[nH]c2ccccc12)NC(=O)C(CC(C)C)NC(=O)N1[C@H](C)CCC[C@@H]1C)C(=O)O (some centres undefined) |  |  | 
6 | 2.3 |  | 5 | 2400 |  |  |  | 4 | CCCCC(NC(=O)[C@@H](Cc1c(C#N)[nH]c2ccccc12)NC(=O)C(NC(=O)N1[C@H](C)CCC[C@@H]1C)C(C)C)C(=O)O (some centres undefined) |  |  | 3.16
